# Experiments:
# Cathepsin B [1] = target: T1, Cathepsin B (Homo sapiens, UniProt P07858); assay: Ratio of inhibition kinetic constants kirr and Ki against Cathepsin B
# In short: (§1)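 Cathepsin B, ~5-10 nM, added to 50 mM phosphate pH 6.0, 2.5 mM EDTA, 2.5 mM DTT, 50 μM Z-Arg-Arg-AMC (Km 190 μM), DMF <1%, 25 °C. Fluorescence ex 380/em 450 nm over 5 min. kobs by first-order fit at ≥6 inhibitor concentrations; kirr and Ki app from saturation fit, Ki = Ki app/(1+[S]/Km); kirr/Ki also from 1/kobs vs 1/[I]; duplicates.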
# Cathepsin B [2] = target: T1, Cathepsin B; assay: Compound is evaluated for inhibition kinetic constant Kirr for the cathepsin B; in short: as §1
# Cathepsin B [3] = target: T1, Cathepsin B; assay: Compound is evaluated for inhibition kinetic constant Ki for the cathepsin B; in short: as §1
# [4] = target: Cruzipain (Trypanosoma cruzi) (UniProt P25779); assay: Compound is evaluated for inhibition kinetic constant Kinact for the Cruzaine
# In short: (§2)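 Enzyme (~1-5 nM) starts the reaction with substrate and inhibitor present. Fluorescence ex 380/em 450 nm for 5 min. kobs from first-order fits at ≥6 inhibitor concentrations; Ki app corrected by 1+[S]/Km; second-order constant from 1/kobs vs 1/[I] slope; duplicates.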
# Cruzipain = Cruzipain (Trypanosoma cruzi, UniProt P25779); assay: Compound is evaluated for inhibitory potency against Cruzaine; in short: as §2
# Cathepsin B [5] = target: T1, Cathepsin B; assay: Compound is evaluated for inhibitory potency against cathepsin B; in short: as §1
# Procathepsin L [6] = target: T2, Procathepsin L (Homo sapiens, UniProt P07711); assay: Compound is evaluated for inhibitory potency against cathepsin L
# In short: (§3)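 Fluorescence increase (ex 380, em 450 nm) followed 5 min or to ≤1% activity. kobs by first-order fit at ≥6 inhibitor levels near Ki, fit to saturation equation; Ki = Ki app/(1+[S]/Km); duplicates.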
# Target sequence in this assay (P07711 whole entry): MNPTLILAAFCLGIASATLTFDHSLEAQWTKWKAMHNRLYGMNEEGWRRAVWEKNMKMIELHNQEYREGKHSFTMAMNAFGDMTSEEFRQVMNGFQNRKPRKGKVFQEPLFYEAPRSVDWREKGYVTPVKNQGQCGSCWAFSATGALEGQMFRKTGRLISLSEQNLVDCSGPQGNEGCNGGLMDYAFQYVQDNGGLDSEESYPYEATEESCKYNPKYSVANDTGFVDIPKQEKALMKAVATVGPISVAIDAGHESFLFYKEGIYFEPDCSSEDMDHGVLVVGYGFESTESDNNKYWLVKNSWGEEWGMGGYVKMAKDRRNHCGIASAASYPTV
# Cathepsin K = target: T3, Cathepsin K (Homo sapiens, UniProt P43235); assay: Compound is evaluated for inhibitory potency against cathepsin O2
# T3 sequence (P43235 whole entry): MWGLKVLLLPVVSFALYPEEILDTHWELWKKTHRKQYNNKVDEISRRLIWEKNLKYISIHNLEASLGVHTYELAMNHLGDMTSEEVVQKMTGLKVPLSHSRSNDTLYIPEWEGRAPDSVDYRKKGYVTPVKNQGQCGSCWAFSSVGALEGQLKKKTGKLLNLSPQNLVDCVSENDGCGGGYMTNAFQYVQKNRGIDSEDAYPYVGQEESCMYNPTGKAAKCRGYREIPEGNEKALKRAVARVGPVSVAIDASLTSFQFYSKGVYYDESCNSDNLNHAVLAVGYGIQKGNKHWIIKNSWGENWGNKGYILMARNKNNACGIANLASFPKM
# In short: (§4)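 Read at ex 380/em 450 nm for 5 min. Progress curves fit first-order for kobs at ≥6 inhibitor concentrations; kinact and Ki app from saturation fit, Ki corrected for substrate; ratio also from double-reciprocal slope; duplicates.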
# Cathepsin S [7] = target: T4, Cathepsin S (Homo sapiens, UniProt P25774); assay: Compound is evaluated for inhibition kinetic constant Kinact for the cathepsin S
# In short: (§5)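 Fluorescence ex 380/em 450 nm, 5 min or to ≤1% activity. kobs from first-order fits, ≥6 inhibitor levels near Ki, fit to saturation equation; Ki corrected by 1+[S]/Km; duplicates.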
# Target sequence in this assay (P25774 115-331 limits assumed): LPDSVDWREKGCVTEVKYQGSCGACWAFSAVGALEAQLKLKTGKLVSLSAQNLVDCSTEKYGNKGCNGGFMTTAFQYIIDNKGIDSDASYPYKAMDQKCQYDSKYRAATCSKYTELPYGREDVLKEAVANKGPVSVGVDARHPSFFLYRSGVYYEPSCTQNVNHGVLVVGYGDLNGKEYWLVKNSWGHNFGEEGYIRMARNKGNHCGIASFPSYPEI
# [8] = target: T5, Cathepsin K (Homo sapiens) (UniProt P43235); assay: Compound is evaluated for inhibition kinetic constant Kinact for the cathepsin O2; in short: as §4
# T5 sequence (whole entry): T3 sequence (P43235 whole entry)
# [9] = target: Cruzipain (Trypanosoma cruzi) (UniProt P25779); assay: Ratio of inhibition kinetic constants kinact and Ki against Cruzaine; in short: as §2
# Procathepsin L [10] = target: T2, Procathepsin L; assay: Ratio of inhibition kinetic constants kinact and Ki against Cathepsin L; in short: as §3
# Target sequence in this assay (P07711 114-333 limits assumed): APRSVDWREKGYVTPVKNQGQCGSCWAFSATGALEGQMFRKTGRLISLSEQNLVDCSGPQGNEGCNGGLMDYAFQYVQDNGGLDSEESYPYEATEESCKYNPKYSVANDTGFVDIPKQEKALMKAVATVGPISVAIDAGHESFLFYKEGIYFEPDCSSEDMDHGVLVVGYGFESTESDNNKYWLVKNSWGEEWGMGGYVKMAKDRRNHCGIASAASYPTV
# [11] = target: T5, Cathepsin K (Homo sapiens); assay: Ratio of inhibition kinetic constants kinact and Ki against Cathepsin O2; in short: as §4
# Procathepsin L [12] = target: T2, Procathepsin L; assay: Compound is evaluated for inhibition kinetic constant Kinact for the cathepsin L; in short: as §3
# Target sequence in this assay (P07711 114-333 limits assumed): as above
# Cathepsin S [13] = target: T4, Cathepsin S; assay: Ratio of inhibition kinetic constants kinact and Ki against Cathepsin S; in short: as §5
# Target sequence in this assay (P25774 115-331 limits assumed): as the sequence (P25774 115-331 limits assumed) above
# Cathepsin S [14] = target: T4, Cathepsin S; assay: Compound is evaluated for inhibitory potency against cathepsin S; in short: as §5
# Target sequence in this assay (P25774 whole entry): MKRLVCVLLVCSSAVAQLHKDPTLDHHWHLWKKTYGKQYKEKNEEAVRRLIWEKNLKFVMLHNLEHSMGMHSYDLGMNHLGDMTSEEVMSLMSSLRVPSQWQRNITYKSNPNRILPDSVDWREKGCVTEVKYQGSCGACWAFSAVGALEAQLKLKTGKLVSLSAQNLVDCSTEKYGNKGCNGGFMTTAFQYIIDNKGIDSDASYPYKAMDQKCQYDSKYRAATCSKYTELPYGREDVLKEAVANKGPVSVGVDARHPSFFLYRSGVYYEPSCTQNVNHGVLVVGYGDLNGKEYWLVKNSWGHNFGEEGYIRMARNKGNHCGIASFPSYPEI
# [15] = target: Cruzipain (Trypanosoma cruzi) (UniProt P25779); assay: Compound is evaluated for inhibition kinetic constant (kobs/[I], 1/M.1/s) for Cruzaine; in short: as §2
# Procathepsin L [16] = target: T2, Procathepsin L; assay: Compound is evaluated for inhibition kinetic constant (kobs/[I], 1/M.1/s) for cathepsin L; in short: as §3
# Target sequence in this assay (P07711 114-333 limits assumed): as the sequence (P07711 114-333 limits assumed) above
# [17] = target: T6, Calpain-2 catalytic subunit (Homo sapiens) (UniProt P17655); assay: Compound is evaluated for inhibition kinetic constant (kobs/[I], 1/M.1/s) for Calpain 2
# T6 sequence (whole entry): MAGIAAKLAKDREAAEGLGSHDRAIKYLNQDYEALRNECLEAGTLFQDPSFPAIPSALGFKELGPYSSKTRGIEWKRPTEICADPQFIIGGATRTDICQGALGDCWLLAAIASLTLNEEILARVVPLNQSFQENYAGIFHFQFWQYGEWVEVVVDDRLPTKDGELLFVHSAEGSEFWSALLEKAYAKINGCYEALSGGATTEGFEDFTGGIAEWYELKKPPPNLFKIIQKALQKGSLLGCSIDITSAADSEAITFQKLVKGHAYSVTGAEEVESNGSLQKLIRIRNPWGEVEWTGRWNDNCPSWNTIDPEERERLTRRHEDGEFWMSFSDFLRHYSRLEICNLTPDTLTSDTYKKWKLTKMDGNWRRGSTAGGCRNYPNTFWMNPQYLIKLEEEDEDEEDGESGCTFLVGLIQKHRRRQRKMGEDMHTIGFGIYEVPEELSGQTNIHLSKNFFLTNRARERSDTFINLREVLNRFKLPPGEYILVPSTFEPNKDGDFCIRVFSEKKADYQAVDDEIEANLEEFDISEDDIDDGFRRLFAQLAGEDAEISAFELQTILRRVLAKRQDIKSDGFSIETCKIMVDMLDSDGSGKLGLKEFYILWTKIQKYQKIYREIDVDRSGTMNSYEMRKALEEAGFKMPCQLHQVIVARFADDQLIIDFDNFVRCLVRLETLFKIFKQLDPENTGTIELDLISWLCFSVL
# In short: (§6)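 Enzyme ~20 nM is added last to substrate plus inhibitor at 25 °C. Fluorescence ex 380/em 450 nm for 5 min or until ≤1% activity. Progress curves fit first-order to kobs; reported as kobs/[I]; duplicate runs.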
# Cathepsin B [18] = target: T1, Cathepsin B; assay: Compound is evaluated for inhibition kinetic constant (kobs/[I], 1/M.s) for cathepsin B; in short: as §1
# [19] = target: T7, Calpain-1 catalytic subunit (Homo sapiens) (UniProt P07384); assay: Compound is evaluated for inhibition kinetic constant (kobs/[I], 1/M.1/s) for calpain 1; in short: as §6
# T7 sequence (whole entry): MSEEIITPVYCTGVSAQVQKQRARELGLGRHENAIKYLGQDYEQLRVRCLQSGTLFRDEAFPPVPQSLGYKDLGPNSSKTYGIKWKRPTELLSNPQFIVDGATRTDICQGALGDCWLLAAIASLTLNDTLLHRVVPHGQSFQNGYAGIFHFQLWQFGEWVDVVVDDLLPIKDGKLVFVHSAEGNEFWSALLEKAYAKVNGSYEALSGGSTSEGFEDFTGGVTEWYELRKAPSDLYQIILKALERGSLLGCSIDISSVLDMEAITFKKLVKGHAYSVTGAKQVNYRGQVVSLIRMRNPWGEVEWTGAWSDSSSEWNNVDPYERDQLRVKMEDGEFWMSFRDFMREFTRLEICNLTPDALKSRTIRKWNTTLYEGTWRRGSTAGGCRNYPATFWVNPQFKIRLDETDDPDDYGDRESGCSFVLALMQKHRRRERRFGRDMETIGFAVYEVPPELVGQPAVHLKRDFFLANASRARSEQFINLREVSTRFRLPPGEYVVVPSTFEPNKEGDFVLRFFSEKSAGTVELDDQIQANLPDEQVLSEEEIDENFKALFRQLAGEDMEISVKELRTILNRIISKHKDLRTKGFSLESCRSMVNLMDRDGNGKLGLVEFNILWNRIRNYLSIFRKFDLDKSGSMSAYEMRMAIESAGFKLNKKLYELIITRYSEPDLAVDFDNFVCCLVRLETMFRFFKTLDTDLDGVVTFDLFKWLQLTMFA
# [20] = target: T5, Cathepsin K (Homo sapiens); assay: Compound is evaluated for inhibition kinetic constant (kobs/[I], 1/M.1/s) for cathepsin O2; in short: as §4
# Cathepsin S [21] = target: T4, Cathepsin S; assay: Compound is evaluated for inhibition kinetic constant (kobs/[I], 1/M.1/s) for cathepsin S; in short: as §5
# Target sequence in this assay (P25774 115-331 limits assumed): as the sequence (P25774 115-331 limits assumed) above
# Sequence of Cruzipain (Trypanosoma cruzi) (P25779 123-467 limits assumed): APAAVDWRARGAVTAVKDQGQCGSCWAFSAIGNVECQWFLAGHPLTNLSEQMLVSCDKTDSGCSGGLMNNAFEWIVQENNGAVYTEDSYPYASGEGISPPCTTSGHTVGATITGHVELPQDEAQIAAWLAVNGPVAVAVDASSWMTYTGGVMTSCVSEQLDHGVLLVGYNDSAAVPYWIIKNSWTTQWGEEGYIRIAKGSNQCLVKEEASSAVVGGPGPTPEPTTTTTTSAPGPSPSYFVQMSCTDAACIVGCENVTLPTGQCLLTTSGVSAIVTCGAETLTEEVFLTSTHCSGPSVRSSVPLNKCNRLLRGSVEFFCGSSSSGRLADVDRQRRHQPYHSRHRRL
# Sequence of Cruzipain (P25779 whole entry): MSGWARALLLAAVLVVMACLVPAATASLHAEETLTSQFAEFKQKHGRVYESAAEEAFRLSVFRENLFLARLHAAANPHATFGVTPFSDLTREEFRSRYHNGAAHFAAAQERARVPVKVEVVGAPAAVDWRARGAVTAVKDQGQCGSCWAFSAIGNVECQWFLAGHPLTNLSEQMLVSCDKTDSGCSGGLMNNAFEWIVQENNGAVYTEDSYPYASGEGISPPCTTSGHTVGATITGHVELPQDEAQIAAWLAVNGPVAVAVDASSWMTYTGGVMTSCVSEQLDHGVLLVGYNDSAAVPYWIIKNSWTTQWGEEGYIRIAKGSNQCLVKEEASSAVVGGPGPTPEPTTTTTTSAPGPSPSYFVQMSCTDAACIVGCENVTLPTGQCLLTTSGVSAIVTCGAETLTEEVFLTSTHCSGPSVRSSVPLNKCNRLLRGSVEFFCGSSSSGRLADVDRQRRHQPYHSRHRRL
kirr (Cathepsin B [2]),k obs / 1 [15],k obs / 1 (Procathepsin L [16]),k obs / 1 (Cathepsin B [18]),k obs / 1 [19],k obs / 1 [20],k obs / 1 (Cathepsin S [21]),SMILES,other results
0.36 s⁻¹,,,,,,,O=C(NC(=O)[C@H](Cc1cc(I)c(O)c(I)c1)NC(=O)[C@H](CCc1ccccc1)N/C=C/S(=O)(=O)c1ccccc1)NN1CCOCC1,Ratio (Cathepsin B [1]): 1.08e+06; Ki (Cathepsin B [3]): 0.34 µM
0.17 s⁻¹,,,,,,,O=C(NC(=O)[C@H](Cc1ccccc1)NC(=O)[C@H](CCc1ccccc1)N/C=C/S(=O)(=O)c1ccccc1)NN1CCOCC1,K inact [4]: 0.072 s⁻¹; Ki (Cruzipain): 0.36 µM; Ki (Cathepsin B [5]): 11 µM; Ratio (Cathepsin B [1]): 16400; Ki (Procathepsin L [6]): 1 µM; Ki (Cathepsin K): 30.5 µM; K inact (Cathepsin S [7]): 0.085 s⁻¹; K inact [8]: 0.31 s⁻¹; Ratio [9]: 203000; Ratio (Procathepsin L [10]): 224000; Ratio [11]: 10200; K inact (Procathepsin L [12]): 0.24 s⁻¹; Ratio (Cathepsin S [13]): 7.7e+06; Ki (Cathepsin S [14]): 0.011 µM
,104000 M⁻¹ s⁻¹,1.5e+06 M⁻¹ s⁻¹,0 M⁻¹ s⁻¹,8400 M⁻¹ s⁻¹,22700 M⁻¹ s⁻¹,,CC(=O)N[C@@H](CC(C)C)C(=O)N[C@@H](CC(C)C)C(=O)N[C@@H](CCS(C)(=O)=O)C(=O)/C=C/S(=O)(=O)c1ccccc1,k obs / 1 [17]: 24300 M⁻¹ s⁻¹
,,28700 M⁻¹ s⁻¹,,10800 M⁻¹ s⁻¹,815 M⁻¹ s⁻¹,25100 M⁻¹ s⁻¹,CC(C)C[C@H](NC(=O)NN1CCOCC1)C(=O)N[C@@H](CC(C)C)C(=O)N[C@@H](Cc1ccc(O)cc1)C(=O)/C=C/S(=O)(=O)c1ccccc1,
0.061 s⁻¹,,,,,,,O=C(NC(=O)[C@H](Cc1ccc2ccccc2c1)NC(=O)[C@H](CCc1ccccc1)N/C=C/S(=O)(=O)c1ccc2ccccc2c1)NN1CCOCC1,K inact [4]: 0.046 s⁻¹; Ki (Cruzipain): 0.048 µM; Ki (Cathepsin B [5]): 0.15 µM; Ki (Procathepsin L [6]): 0.018 µM; K inact (Cathepsin S [7]): 0.1 s⁻¹; Ratio [9]: 1.04e+06; K inact (Procathepsin L [12]): 0.14 s⁻¹; Ki (Cathepsin S [14]): 0.0018 µM
,450000 M⁻¹ s⁻¹,2.24e+06 M⁻¹ s⁻¹,33000 M⁻¹ s⁻¹,,,2.9e+07 M⁻¹ s⁻¹,O=C(NC(=O)[C@H](Cc1ccc2ccccc2c1)NC(=O)[C@H](CCc1ccccc1)N/C=C/S(=O)(=O)CCc1ccccc1)NN1CCOCC1,
,180000 M⁻¹ s⁻¹,340000 M⁻¹ s⁻¹,29000 M⁻¹ s⁻¹,,28500 M⁻¹ s⁻¹,4.7e+06 M⁻¹ s⁻¹,O=C(NC(=O)[C@H](Cc1ccccc1)NC(=O)[C@H](CCc1ccccc1)N/C=C/S(=O)(=O)CCc1ccccc1)NN1CCOCC1,
,133000 M⁻¹ s⁻¹,930000 M⁻¹ s⁻¹,0 M⁻¹ s⁻¹,6900 M⁻¹ s⁻¹,,,CCCC[C@H](NC(=O)[C@H](CC(C)C)NC(=O)[C@H](CC(C)C)NC(C)=O)C(=O)/C=C/S(=O)(=O)c1ccccc1,k obs / 1 [17]: 7600 M⁻¹ s⁻¹
0.17 s⁻¹,,,,,,,CC(C)C[C@H](NC(=O)[C@H](CCc1ccccc1)N/C=C/S(=O)(=O)c1ccccc1)C(=O)NC(=O)NN1CCOCC1,K inact [4]: 0.13 s⁻¹; Ki (Cruzipain): 0.22 µM; Ki (Cathepsin B [5]): 39 µM; Ratio (Cathepsin B [1]): 4250; Ki (Procathepsin L [6]): 0.72 µM; Ki (Cathepsin K): 0.23 µM; K inact (Cathepsin S [7]): 0.16 s⁻¹; K inact [8]: 0.17 s⁻¹; Ratio [9]: 620000; Ratio (Procathepsin L [10]): 387000; Ratio [11]: 773000; K inact (Procathepsin L [12]): 0.28 s⁻¹; Ratio (Cathepsin S [13]): 2.63e+07; Ki (Cathepsin S [14]): 0.0059 µM
,110000 M⁻¹ s⁻¹,880000 M⁻¹ s⁻¹,0 M⁻¹ s⁻¹,5600 M⁻¹ s⁻¹,25000 M⁻¹ s⁻¹,,CSCC[C@H](NC(=O)[C@H](CC(C)C)NC(=O)[C@H](CC(C)C)NC(C)=O)C(=O)/C=C/S(=O)(=O)c1ccccc1,
,45000 M⁻¹ s⁻¹,,730 M⁻¹ s⁻¹,6400 M⁻¹ s⁻¹,900 M⁻¹ s⁻¹,280000 M⁻¹ s⁻¹,CC(C)C[C@H](NC(=O)OCc1ccccc1)C(=O)N[C@@H](CC(C)C)C(=O)N[C@@H](Cc1ccc(O)cc1)C(=O)/C=C/S(=O)(=O)c1ccccc1,
,22000 M⁻¹ s⁻¹,8700 M⁻¹ s⁻¹,5100 M⁻¹ s⁻¹,,6540 M⁻¹ s⁻¹,1.2e+06 M⁻¹ s⁻¹,CS(=O)(=O)/C=C/N[C@@H](CCc1ccccc1)C(=O)N[C@@H](Cc1ccccc1)C(=O)NC(=O)NN1CCOCC1,
,149000 M⁻¹ s⁻¹,220000 M⁻¹ s⁻¹,11300 M⁻¹ s⁻¹,,83300 M⁻¹ s⁻¹,1.07e+07 M⁻¹ s⁻¹,NCCCC[C@H](N/C=C/S(=O)(=O)c1ccccc1)C(=O)N[C@@H](Cc1ccccc1)C(=O)NC(=O)NN1CCOCC1,

# Reference: ChEMBL document CHEMBL1128689, “Vinyl sulfones as mechanism-based cysteine protease inhibitors” (J Med Chem, 1995)
